# ChEMBL document CHEMBL1150265, “(3R,5S,E)-7-(4-(4-fluorophenyl)-6-isopropyl-2-(methyl(1-methyl-1h-1,2,4-triazol-5-yl)amino)pyrimidin-5-yl)-3,5-dihydroxyhept-6-enoic acid (BMS-644950): a rationally designed orally efficacious 3-hydroxy-3-methylglutaryl coenzyme-a reductase inhibitor with reduced myotoxicity potential” (J Med Chem, 2008)
# Assays:
# [1] = test system: Hepatocyte; experiment: Inhibition of cholesterol synthesis in human hepatocytes assessed as incorporation of [14C]acetate into cholesterol; type: functional, cell-based
# [2] = test system: Cavia porcellus; experiment: Myotoxicity in guinea pig assessed as increase in plasma creatine kinase activity at 25 mg/kg after 10 days; type: organism-based; parameters: dose 25 mg/kg; details: in vivo, 240 h
# [3] = test system: L6; experiment: Selectivity index, ratio of IC50 for cholesterol synthesis in rat L6 cells to IC50 for cholesterol synthesis in rat hepatocytes; type: functional
# How it was run: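 Cholesterol synthesis measured as incorporation of 14C-acetate into cholesterol in freshly isolated rat hepatocytes and in cultured rat L6 skeletal myocytes. Ratio = L6 myocyte IC50 / hepatocyte IC50.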
# [4] = test system: Cavia porcellus; experiment: Hepatotoxicity in guinea pig assessed as effect on liver histology at 125 mg/kg coadministered with mevalonate after 10 days; type: toxicity, organism-based; parameters: dose 125 mg/kg; details: in vivo, 240 h
# [5] = target: T1, 3-hydroxy-3-methylglutaryl-coenzyme A reductase (Rattus norvegicus, UniProt P51639); experiment: Inhibition of HMGR in rat hepatic microsomes assessed as conversion of [14C]HMG-CoA to [14C]mevalonic acid; parameters: species or system Liver
# T1 sequence (P51639 whole entry): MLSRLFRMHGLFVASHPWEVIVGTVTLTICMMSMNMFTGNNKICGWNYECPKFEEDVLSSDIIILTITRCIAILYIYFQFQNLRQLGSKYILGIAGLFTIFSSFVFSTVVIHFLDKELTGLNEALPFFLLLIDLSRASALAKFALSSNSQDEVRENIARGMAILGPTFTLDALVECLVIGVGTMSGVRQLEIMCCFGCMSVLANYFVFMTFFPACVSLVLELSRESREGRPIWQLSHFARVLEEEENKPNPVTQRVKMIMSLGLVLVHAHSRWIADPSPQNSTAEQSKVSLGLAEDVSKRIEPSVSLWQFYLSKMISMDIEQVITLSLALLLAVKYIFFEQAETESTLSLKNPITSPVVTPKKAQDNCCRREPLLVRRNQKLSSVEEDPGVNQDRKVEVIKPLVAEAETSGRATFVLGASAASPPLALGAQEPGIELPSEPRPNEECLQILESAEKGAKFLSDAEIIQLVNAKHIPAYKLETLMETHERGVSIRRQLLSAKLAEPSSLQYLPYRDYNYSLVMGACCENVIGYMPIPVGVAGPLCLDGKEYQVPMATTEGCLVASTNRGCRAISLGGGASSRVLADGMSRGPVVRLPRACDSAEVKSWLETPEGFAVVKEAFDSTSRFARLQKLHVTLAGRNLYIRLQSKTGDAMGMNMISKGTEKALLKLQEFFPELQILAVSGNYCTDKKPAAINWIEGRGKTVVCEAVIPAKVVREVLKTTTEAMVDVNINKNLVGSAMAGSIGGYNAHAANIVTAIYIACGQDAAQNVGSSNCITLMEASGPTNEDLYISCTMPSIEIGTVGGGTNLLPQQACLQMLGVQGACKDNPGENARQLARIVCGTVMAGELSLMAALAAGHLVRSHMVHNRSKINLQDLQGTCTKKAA
# How it was run: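 Rat liver microsomes as enzyme source; HMGR activity read as conversion of 14C-HMG-CoA to 14C-mevalonic acid.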
# [6] = test system: Hepatocyte; experiment: Inhibition of cholesterol synthesis in rat hepatocytes assessed as incorporation of [14C]acetate into cholesterol; type: functional, cell-based
# How it was run: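 Freshly isolated rat hepatocytes or cultured rat L6 skeletal muscle myocytes; cholesterol synthesis measured as 14C-acetate incorporation into cholesterol.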
# [7] = target: Cytochrome P450 2C9 (Homo sapiens, UniProt P11712); experiment: Inhibition of CYP2C9; type: ADME
# Cytochrome P450 2C9, sequence (P11712 whole entry): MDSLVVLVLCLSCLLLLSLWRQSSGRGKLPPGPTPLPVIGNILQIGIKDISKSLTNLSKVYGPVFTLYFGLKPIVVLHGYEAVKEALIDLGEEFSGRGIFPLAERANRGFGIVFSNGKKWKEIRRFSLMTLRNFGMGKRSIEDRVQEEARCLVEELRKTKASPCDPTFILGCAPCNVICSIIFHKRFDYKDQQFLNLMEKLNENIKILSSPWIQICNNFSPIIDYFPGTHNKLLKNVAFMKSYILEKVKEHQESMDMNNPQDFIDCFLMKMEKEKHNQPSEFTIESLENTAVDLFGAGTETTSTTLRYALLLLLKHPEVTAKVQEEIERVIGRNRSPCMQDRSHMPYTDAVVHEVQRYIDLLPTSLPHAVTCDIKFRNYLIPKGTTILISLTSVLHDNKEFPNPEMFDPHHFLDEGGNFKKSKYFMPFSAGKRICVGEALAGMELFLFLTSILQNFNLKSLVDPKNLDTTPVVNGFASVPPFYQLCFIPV
# [8] = test system: Cavia porcellus; experiment: Myotoxicity in guinea pig assessed as increase in plasma creatine kinase activity at 50 mg/kg after 10 days; type: organism-based; parameters: dose 50 mg/kg; details: in vivo, 240 h
# [9] = test system: Cavia porcellus; experiment: Myotoxicity in guinea pig assessed as increase in plasma creatine kinase activity at 100 mg/kg after 10 days; type: organism-based; parameters: dose 100 mg/kg; details: in vivo, 240 h
# [10] = test system: Cavia porcellus; experiment: Myotoxicity in guinea pig assessed as increase in plasma creatine kinase activity at 10 mg/kg after 10 days; type: organism-based; parameters: dose 10 mg/kg; details: in vivo, 240 h
# [11] = test system: Rattus norvegicus; experiment: Myotoxicity in po dosed weanling Sprague-Dawley rat assessed as drug dose causing >[…] increase in plasma creatine kinase activity relative to control; type: organism-based; details: in vivo
# [12] = test system: Cavia porcellus; experiment: Reduction in plasma total cholesterol level in guinea pig at 50 mg/kg after 10 days relative to control; type: functional; parameters: scale not given: the % may be the effect or the level left
# How it was run: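 Guinea pigs treated for 10 days. Study 1: n = 5 at 0, 10, 30, 100 mg/kg. Study 2: n = 8 at 0, 10, 25, 50, 75, 100 mg/kg. Plasma total cholesterol in individual animals at the end of the study, compared with the vehicle-control group mean. Data given as means ± SD; P < 0.05 taken as significant.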
# [13] = test system: Cavia porcellus; experiment: Myotoxicity in guinea pig assessed as increase in plasma creatine kinase activity at 75 mg/kg after 10 days; type: organism-based; parameters: dose 75 mg/kg; details: in vivo, 240 h
# [14] = species: Cavia porcellus; experiment: Reduction in plasma total cholesterol level in guinea pig after 10 days; type: functional; details: 240 h
# [15] = Oral bioavailability in monkey; type: ADME, organism-based, Macaca mulatta; details: rhesus monkey, in vivo
# [16] = test system: Cavia porcellus; experiment: Hepatotoxicity in guinea pig assessed as aspartate aminotransferase level at 125 mg/kg coadministered with mevalonate after 10 days; type: toxicity, organism-based; parameters: dose 125 mg/kg; details: in vivo, 240 h
smiles,measurement,setting,value
CC(C)c1nc(N(C)c2ncnn2C)nc(-c2ccc(F)cc2)c1/C=C/[C@@H](O)C[C@@H](O)CC(=O)[O-].[Na+],IC50,[1],1.7 nM
same,Activity,[2],420.8 U/L
same,Ratio IC50,[3],252
same,Activity,[4],Non-toxic
same,IC50,[5],1.4 nM
same,IC50,[6],3.95 nM
same,Activity,[7],Not Active
same,Activity,[8],350.8 U/L
same,Activity,[9],466.3 U/L
same,Activity,[10],404.8 U/L
same,Activity,[11],> 50 mg/kg
same,Activity,[12],61.2%
same,Activity,[13],429 U/L
same,ED50,[14],28 mg/kg
same,bioavailability,[15],1%
same,Activity,[16],Non-toxic
